Test results: ChEMBL document CHEMBL3784974, “Design and Structural Characterization of Potent and Selective Inhibitors of Phosphatidylinositol 4 Kinase IIIβ” (J Med Chem, 2016)

Key:
[1] = target: T1, Phosphatidylinositol 4,5-bisphosphate 3-kinase catalytic subunit delta isoform (Homo sapiens, UniProt O00329); assay: Inhibition of histidine-tagged recombinant human full length PI3Kdelta expressed in baculovirus preincubated for 15 mins followed by addition of cold ATP/gamma32P-ATP measured after 20 mins in presence of MgCl2
T1 sequence (O00329 whole entry): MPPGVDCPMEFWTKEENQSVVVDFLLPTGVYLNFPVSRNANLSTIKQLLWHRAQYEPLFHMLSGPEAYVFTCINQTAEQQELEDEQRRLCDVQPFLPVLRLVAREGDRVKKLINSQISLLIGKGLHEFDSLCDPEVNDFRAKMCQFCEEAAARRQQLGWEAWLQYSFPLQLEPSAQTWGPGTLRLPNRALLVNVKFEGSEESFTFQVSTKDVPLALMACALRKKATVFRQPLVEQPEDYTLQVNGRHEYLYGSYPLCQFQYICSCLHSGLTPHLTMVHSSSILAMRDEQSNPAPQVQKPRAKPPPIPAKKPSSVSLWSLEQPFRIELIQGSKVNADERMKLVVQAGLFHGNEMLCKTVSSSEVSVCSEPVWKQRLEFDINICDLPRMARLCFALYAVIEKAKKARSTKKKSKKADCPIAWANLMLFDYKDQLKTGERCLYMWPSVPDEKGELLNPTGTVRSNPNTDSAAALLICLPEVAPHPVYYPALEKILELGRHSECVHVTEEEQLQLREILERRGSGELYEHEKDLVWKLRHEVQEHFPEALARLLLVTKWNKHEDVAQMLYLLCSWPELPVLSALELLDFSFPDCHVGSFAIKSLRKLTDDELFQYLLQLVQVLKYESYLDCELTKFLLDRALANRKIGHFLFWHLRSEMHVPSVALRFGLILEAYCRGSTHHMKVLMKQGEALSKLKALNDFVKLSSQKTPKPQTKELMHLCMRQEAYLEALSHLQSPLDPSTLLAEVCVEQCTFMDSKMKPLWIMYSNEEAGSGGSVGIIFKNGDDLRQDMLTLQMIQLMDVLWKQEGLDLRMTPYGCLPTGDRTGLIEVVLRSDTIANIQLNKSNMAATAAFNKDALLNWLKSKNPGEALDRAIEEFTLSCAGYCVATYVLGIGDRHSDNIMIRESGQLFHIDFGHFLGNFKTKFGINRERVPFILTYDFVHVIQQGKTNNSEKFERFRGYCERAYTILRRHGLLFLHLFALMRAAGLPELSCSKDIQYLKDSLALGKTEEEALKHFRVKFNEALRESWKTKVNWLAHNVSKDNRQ
In short: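 Final: 50 mM HEPES pH 7.5, 100 mM NaCl, 0.03% CHAPS, 10 mM MgCl2, 1 mM EGTA, 2 mM DTT, 80 µM PIP2 (PIP2:DOPS:DOPC), 500 ng/µL BSA, 2% DMSO, 10 µM ATP, 2.5 uCi γ32P-ATP. Nitrocellulose capture, phosphorimaging.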

[2] = target: T2, Phosphatidylinositol 3-kinase catalytic subunit type 3 (Homo sapiens, UniProt Q8NEB9); assay: Inhibition of GST-tagged recombinant human full length VPS34 expressed in baculovirus preincubated for 15 mins followed by addition of cold ATP/gamma32P-ATP measured after 1 hr in presence of MnCl2
T2 sequence (Q8NEB9 whole entry): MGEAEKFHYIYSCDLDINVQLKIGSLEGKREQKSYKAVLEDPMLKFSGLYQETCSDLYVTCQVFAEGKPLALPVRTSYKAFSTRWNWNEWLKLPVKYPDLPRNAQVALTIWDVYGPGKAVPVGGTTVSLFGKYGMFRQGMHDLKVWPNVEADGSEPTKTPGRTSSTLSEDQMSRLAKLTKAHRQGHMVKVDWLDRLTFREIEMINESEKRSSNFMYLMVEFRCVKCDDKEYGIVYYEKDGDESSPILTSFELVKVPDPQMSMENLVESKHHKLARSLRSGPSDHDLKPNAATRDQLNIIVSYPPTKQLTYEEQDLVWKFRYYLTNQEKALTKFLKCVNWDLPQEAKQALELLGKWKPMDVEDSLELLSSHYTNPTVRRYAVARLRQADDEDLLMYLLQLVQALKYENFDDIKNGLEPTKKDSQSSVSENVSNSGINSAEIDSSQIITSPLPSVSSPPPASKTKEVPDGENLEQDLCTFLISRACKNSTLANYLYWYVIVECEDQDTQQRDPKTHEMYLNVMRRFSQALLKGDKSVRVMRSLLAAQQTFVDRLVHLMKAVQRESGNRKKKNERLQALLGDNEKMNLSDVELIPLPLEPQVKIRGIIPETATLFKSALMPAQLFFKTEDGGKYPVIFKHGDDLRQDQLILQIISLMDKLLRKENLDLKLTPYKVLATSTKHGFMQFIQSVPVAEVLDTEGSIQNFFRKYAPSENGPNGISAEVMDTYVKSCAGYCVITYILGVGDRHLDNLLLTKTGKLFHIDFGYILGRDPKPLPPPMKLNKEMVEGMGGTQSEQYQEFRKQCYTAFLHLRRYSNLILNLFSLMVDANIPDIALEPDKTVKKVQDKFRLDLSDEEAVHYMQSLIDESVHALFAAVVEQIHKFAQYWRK
In short: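 Radiometric membrane-capture assay, 10 nM purchased vps34, 15 min preincubation with inhibitor, then 1 h reaction. Final: 50 mM HEPES pH 7.5, 0.1% CHAPS, 2mM MnCl2, 1 mM EGTA, 2 mM DTT, 100 µM PI in PI:DOPS:DOPC, 500 ng/µL BSA, 2% DMSO, 10 µM ATP, 2.5 uCi γ32P-ATP; spots washed, phosphorimaged.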

[3] = Cytotoxicity against human Huh7.5 cells after 3 days by presto blue assay; assay type: cell-based, Huh-7
In short: (§1)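 Huh7.5 cells stably infected with J6/JFH1-GLuc, kept in DMEM/10% FBS, glutamine, NEAA, pen/strep at 37 °C, 5% CO2. 10,000 cells/well; serially diluted compound added 1 h after plating; 3-day incubation. Replication read as Gaussia luciferase activity in supernatant; viability by Presto Blue.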

Hepatitis C virus = assay: Antiviral activity against HCV genotype 2a J6/JFH1 infected in human Huh7.5 cells after 3 days by gaussia luciferase assay; assay type: functional, organism-based, Hepacivirus hominis; conditions: subtype 2a J6/JFH1, Huh-7, 72 h; in short: as §1
[4] = target: T3, Phosphatidylinositol 4,5-bisphosphate 3-kinase catalytic subunit gamma isoform (Homo sapiens, UniProt P48736); assay: Inhibition of histidine-tagged recombinant human full length PI3Kgamma expressed in insect cells preincubated for 15 mins followed by addition of cold ATP/gamma32P-ATP measured after 15 mins in presence of MgCl2
Target sequence in this assay (P48736 whole entry, canonical isoform): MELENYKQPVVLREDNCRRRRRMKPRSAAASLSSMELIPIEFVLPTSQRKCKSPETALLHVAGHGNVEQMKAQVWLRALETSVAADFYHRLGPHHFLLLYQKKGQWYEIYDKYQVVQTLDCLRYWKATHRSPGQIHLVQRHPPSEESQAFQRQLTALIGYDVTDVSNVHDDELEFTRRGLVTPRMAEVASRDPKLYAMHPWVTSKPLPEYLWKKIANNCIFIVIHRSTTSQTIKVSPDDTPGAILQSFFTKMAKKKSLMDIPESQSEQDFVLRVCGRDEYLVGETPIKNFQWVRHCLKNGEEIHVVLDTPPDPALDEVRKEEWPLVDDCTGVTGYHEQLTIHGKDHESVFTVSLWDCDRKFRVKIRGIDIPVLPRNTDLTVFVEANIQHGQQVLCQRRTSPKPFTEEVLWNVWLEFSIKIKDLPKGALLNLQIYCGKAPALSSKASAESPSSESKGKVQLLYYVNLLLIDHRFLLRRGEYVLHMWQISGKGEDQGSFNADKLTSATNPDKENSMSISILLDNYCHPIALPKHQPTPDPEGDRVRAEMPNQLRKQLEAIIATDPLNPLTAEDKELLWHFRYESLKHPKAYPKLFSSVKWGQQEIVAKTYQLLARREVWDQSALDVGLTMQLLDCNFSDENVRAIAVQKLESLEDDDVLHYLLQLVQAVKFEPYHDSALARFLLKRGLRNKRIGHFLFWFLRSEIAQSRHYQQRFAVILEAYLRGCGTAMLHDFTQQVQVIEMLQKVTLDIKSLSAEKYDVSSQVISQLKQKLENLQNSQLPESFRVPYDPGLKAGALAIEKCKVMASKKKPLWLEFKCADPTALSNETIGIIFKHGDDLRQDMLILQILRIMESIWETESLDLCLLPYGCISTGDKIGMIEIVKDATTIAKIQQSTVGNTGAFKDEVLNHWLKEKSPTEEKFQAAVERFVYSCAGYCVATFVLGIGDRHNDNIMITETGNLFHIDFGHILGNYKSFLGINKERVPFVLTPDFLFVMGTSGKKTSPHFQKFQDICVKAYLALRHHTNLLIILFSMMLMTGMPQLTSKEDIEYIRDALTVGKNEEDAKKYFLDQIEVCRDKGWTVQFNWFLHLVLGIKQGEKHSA

[5] = Inhibition of GST-tagged recombinant human full length PI4K3beta expressed in insect cells preincubated for 15 mins followed by addition of cold ATP/gamma32P-ATP measured after 30 mins in presence of MgCl2
In short: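 Membrane-capture radiometric assay. Purchased enzyme, final 2.5 nM. Enzyme preincubated 15 min with inhibitor (diluted in 10% DMSO), then 30 min reaction. Final: 20 mM Bis-Tris propane pH 7.5, 10 mM MgCl2, 0.075 mM Triton X-100, 0.5 mM EGTA, 1 mM DTT, 100 µM PI in PI:DOPS:DOPC, 500 ng/µL BSA, 2% DMSO, 10 µM ATP, 1 uCi γ32P-ATP. Product spotted on nitrocellulose, washed in 1M NaCl/1% phosphoric acid, phosphorimaged.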

[6] = target: T3, Phosphatidylinositol 4,5-bisphosphate 3-kinase catalytic subunit gamma isoform; assay: Inhibition of histidine-tagged recombinant human full length PI3Kgamma expressed in insect cells at 50 uM preincubated for 15 mins followed by addition of cold ATP/gamma32P-ATP measured after 15 mins in presence of MgCl2
Target sequence in this assay (P48736 whole entry, looked up, canonical isoform): as the sequence (P48736 whole entry, canonical isoform) above

[7] = target: T4, Phosphatidylinositol 4,5-bisphosphate 3-kinase catalytic subunit delta isoform (Homo sapiens) (UniProt O00329); assay: Inhibition of histidine-tagged recombinant human full length PI3Kdelta expressed in baculovirus at 50 uM preincubated for 15 mins followed by addition of cold ATP/gamma32P-ATP measured after 20 mins in presence of MgCl2
T4 sequence (whole entry): T1 sequence (O00329 whole entry)

[8] = target: T2, Phosphatidylinositol 3-kinase catalytic subunit type 3; assay: Inhibition of GST-tagged recombinant human full length VPS34 expressed in baculovirus at 50 uM preincubated for 15 mins followed by addition of cold ATP/gamma32P-ATP measured after 1 hr in presence of MnCl2

## CC(=O)Nc1nc(C)c(-c2ccc(Br)c(S(=O)(=O)NCCO)c2)s1
[1]
  IC50: 0.033 µM
[2]
  IC50: 0.146 µM
[3]
  CC50 at 72 h: 5.5 µM
Hepatitis C virus
  IC50: 3 µM
[4]
  IC50: 0.021 µM
[5]
  IC50: 0.0053 µM

## COc1ccc(-c2sc(NC(C)=O)nc2C)cc1S(=O)(=O)NCCO
[1]
  IC50: 0.223 µM
[2]
  IC50: > 50 µM
[3]
  CC50 at 72 h: 42 µM
Hepatitis C virus
  IC50: 29 µM
[4]
  IC50: 0.181 µM
[5]
  IC50: 0.0044 µM

## CC(=O)/N=c1/[nH]c(C)c(-c2ccc(Cl)c(S(=O)(=O)NCCO)c2)s1
[2]
  IC50: 0.307 µM
[3]
  CC50 at 72 h: 10 µM
Hepatitis C virus
  IC50: 4.8 µM
[5]
  IC50: 0.017 µM

## CC(=O)Nc1nc(C)c(-c2ccc(Cl)c(S(=O)(=O)Nc3ccc(F)cc3)c2)s1
[1]
  IC50: 0.029 µM
[2]
  IC50: 0.245 µM
[3]
  CC50 at 72 h: 13 µM
Hepatitis C virus
  IC50: 5.9 µM
[4]
  IC50: 0.031 µM
[5]
  IC50: 0.023 µM

## COc1ccc(-c2sc(NC(=O)C(C)(C)C)nc2C)cc1S(=O)(=O)NCCO
[2]
  IC50: > 50 µM
[6]
  inhibition: < 20%
[3]
  CC50 at 72 h: > 40 µM
Hepatitis C virus
  IC50: 17 µM
[7]
  inhibition: < 50%
[8]
  inhibition: < 20%
[4]
  IC50: > 50 µM
[5]
  IC50: 0.036 µM

## Cc1nc(NC(=O)C2CCCC2)sc1-c1ccc(Cl)c(S(=O)(=O)NCCO)c1
[1]
  IC50: 0.34 µM
[2]
  IC50: > 50 µM
[3]
  CC50 at 72 h: 20 µM
Hepatitis C virus
  IC50: 4.4 µM
[4]
  IC50: 1.5 µM
[5]
  IC50: 0.016 µM

## CC(=O)Nc1nc(C)c(-c2ccc(Cl)c(S(=O)(=O)Nc3ccc(O)cc3)c2)s1
[1]
  IC50: 0.0049 µM
[2]
  IC50: 0.032 µM
[3]
  CC50 at 72 h: 7 µM
Hepatitis C virus
  IC50: 0.57 µM
[4]
  IC50: 0.005 µM
[5]
  IC50: 0.0042 µM

## Cc1nc(NC(=O)C(C)(C)C)sc1-c1ccc(Cl)c(S(=O)(=O)NCCO)c1
[1]
  IC50: 1.57 µM
[2]
  IC50: > 50 µM
[3]
  CC50 at 72 h: 33 µM
Hepatitis C virus
  IC50: 6.8 µM
[4]
  IC50: 3.7 µM
[5]
  IC50: 0.0055 µM
